Molecules are shown by their SMILES.

25 compounds from ChEMBL document CHEMBL1154457, “Synthesis, anti-tubercular activity and 3D-QSAR study of coumarin-4-acetic acid benzylidene hydrazides” (2008) can be followed below.

For the first assay, the system named is Mycobacterium tuberculosis. Nature of the assay: Antitubercular activity against Mycobacterium tuberculosis H37Rv at 12.5 ug/mL after 5 to 8 days. Type of assay: functional. The method, boiled down:
(§1)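 Inoculum diluted to reach growth index 999 in 5 days. Compound added from DMSO stock to 4 ml radiometric 7H12 (BACTEC-12B) broth; DMSO-only controls. Incubated at 37 °C, GI read daily until control reached 999. %inhibition = (1 − GI test/GI control) × 100.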
What is called inhibition is the relative decrease from the control value, in per cent. For `Cc1ccc(C)c2c(CC(=O)N/N=C/c3ccccc3)cc(=O)oc12`, the inhibition at 12.5 µg/mL came out at 70%.

Compound `COc1cc(/C=N/NC(=O)Cc2cc(=O)oc3c(C)ccc(C)c23)cc(OC)c1OC` showed an inhibition at 12.5 µg/mL of 52%.

Turning to `Cc1ccc(C)c2c(CC(=O)N/N=C/c3ccccc3Cl)cc(=O)oc12`, testing at 12.5 µg/mL gave an inhibition of 48%.

Take `Cc1ccc(C)c2c(CC(=O)N/N=C/c3ccc(N(C)C)cc3)cc(=O)oc12`: the inhibition at 12.5 µg/mL turned out to be 7%.

`COc1ccccc1/C=N/NC(=O)Cc1cc(=O)oc2c(C)ccc(C)c12`: at 12.5 µg/mL the inhibition was 54%.

Regarding `Cc1cc2oc(=O)cc(CC(=O)N/N=C/c3ccc(Cl)cc3)c2cc1C`, the inhibition at 12.5 µg/mL was 32%.

For the compound `CSc1ccc(/C=N/NC(=O)Cc2cc(=O)oc3cc(C)c(C)cc23)cc1`, testing at 12.5 µg/mL gave an inhibition of 6%.

As for `Cc1cc2oc(=O)cc(CC(=O)N/N=C/c3ccccc3[N+](=O)[O-])c2cc1C`, the inhibition at 12.5 µg/mL was 11%.

The compound `Cc1ccc(C)c2c(CC(=O)N/N=C/c3ccccc3[N+](=O)[O-])cc(=O)oc12` showed an inhibition at 12.5 µg/mL of 65%.

For `Cc1ccc(C)c2c(CC(=O)N/N=C/c3ccc(Cl)cc3)cc(=O)oc12`, the inhibition at 12.5 µg/mL was determined as 62%.

`Cc1cc2oc(=O)cc(CC(=O)N/N=C/c3cccc([N+](=O)[O-])c3)c2cc1C` registered an inhibition at 12.5 µg/mL of 31%.

For the compound `Cc1cc2oc(=O)cc(CC(=O)N/N=C/c3ccccc3Cl)c2cc1C`, the inhibition at 12.5 µg/mL is 17%.

`Cc1ccc(C)c2c(CC(=O)N/N=C/c3cccc([N+](=O)[O-])c3)cc(=O)oc12`: testing at 12.5 µg/mL gave an inhibition of 39%.

Another assay concerns Mycobacterium tuberculosis. Nature of the assay: Antitubercular activity against Mycobacterium tuberculosis H37Rv at 6.25 ug/mL after 5 to 8 days. Type of assay: functional. The method, boiled down:
as §1
Compound `Cc1ccc2oc(=O)cc(CC(=O)N/N=C/c3ccccc3Cl)c2c1` had an inhibition at 6.25 µg/mL of 34%.

In turn, `COc1cc(/C=N/NC(=O)Cc2cc(=O)oc3ccc(C)cc23)cc(OC)c1OC` gave an inhibition at 6.25 µg/mL of 34%.

In turn, `COc1ccc(/C=N/NC(=O)Cc2cc(=O)oc3ccc(C)cc23)cc1OC` registered an inhibition at 6.25 µg/mL of 29%.

`Cc1ccc2oc(=O)cc(CC(=O)N/N=C/c3ccc(F)cc3)c2c1` had an inhibition at 6.25 µg/mL of 26%.

As to `Cc1ccc2oc(=O)cc(CC(=O)N/N=C/c3ccccc3)c2c1`, the inhibition at 6.25 µg/mL is 34%.

Take `Cc1ccc2oc(=O)cc(CC(=O)N/N=C/c3ccc(Cl)cc3)c2c1`: the inhibition at 6.25 µg/mL turned out to be 19%.

`Cc1ccc2oc(=O)cc(CC(=O)N/N=C/c3cccc(Cl)c3)c2c1` showed an inhibition at 6.25 µg/mL of 21%.

The compound `O=C(Cc1cc(=O)oc2cc(O)ccc12)N/N=C/c1cccc([N+](=O)[O-])c1` gave an inhibition at 6.25 µg/mL of 93%.

In the case of `COc1ccc(/C=N/NC(=O)Cc2cc(=O)oc3ccc(C)cc23)cc1`, the inhibition at 6.25 µg/mL was 33%.

In the case of `Cc1ccc2oc(=O)cc(CC(=O)N/N=C/c3ccccc3O)c2c1`, the inhibition at 6.25 µg/mL amounted to 55%.

In the case of `COc1cccc(/C=N/NC(=O)Cc2cc(=O)oc3ccc(C)cc23)c1`, the inhibition at 6.25 µg/mL was 19%.

On to `Cc1ccc2oc(=O)cc(CC(=O)N/N=C/c3cccc([N+](=O)[O-])c3)c2c1`, for which the inhibition at 6.25 µg/mL worked out at 19%.
